STAT3 inh – reduces IL-6 driven STAT3 reporter signal; U3A cells, IL-6 STAT3-luciferase reporter, luminescence; host cell line lacks STAT1; inhibition, % at 5.5 µM; 190,000 compounds, 0.89% hits; AID 862;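 active means inhibition above the mean inhibition across all screened compounds plus 3 SD, cut at about 44% in these data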;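 further: 0% = DMSO only wells and 100% = 100 µM nifuroxazide control wells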
NF-kB neuron act – raises NF-kB expression in human neuronal cells; NF-kB reporter expression; hits give high values; fold change at 12.5 µM; 190,000 compounds, 1.6% hits; in the data active means fold change above about 3.3
APP 5'UTR act – activates APP 5'UTR luciferase reporter | SH-SY5Y APP 5'UTR luciferase reporter, luminescence; zero percent = DMSO vehicle wells | activation, % at 2 µM | 190,000 compounds, 1% hits;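 active means activation above a set limit, based on mean plus 3 SD of controls, cut at about 140% in these data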
STAT1 blocker – reduces IFN-gamma driven STAT1 reporter signal; inhibition, % at 5.5 µM; AID 920; 200,000 compounds, 0.35% hits; NIH 3T3 STAT1-luciferase reporter, luminescence;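 active means inhibition above a set limit, the mean inhibition across all tested compounds plus 3 SD, cut at about 34% in these data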;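 further: 0% = IFN-gamma with DMSO and 100% = IFN-gamma with 300 µM nifuroxazide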
STAT3 act – STAT3 signaling activation; 190,000 compounds, 0.91% hits; activation (% of control), % at 5.6 µM; U3A cells, IL-6 STAT3-luciferase reporter, luminescence; 100% = signal with IL-6 EC80 alone;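 active means activation above the screen-wide mean of compound activation plus 3 SD, cut at about 130% in these data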;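 further: 0% = background luminescence of wells with medium and substrate only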
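Detection: reporter luminescence signal / Assay system: STAT1-lacking human U3A cells, STAT3 luciferase reporter / Incubation: compound pre-incubation 1 h before IL-6, then 6 h stimulation at 37 °C / Control set: IL-6-only high control / Read-out: % activation relative to IL-6 control / Probe or stimulus: Interleukin-6, 33 ng/mL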
STAT1 activator – activators of IFN-gamma induced STAT1 signaling. NIH 3T3 STAT1-luciferase reporter, luminescence; 100% = IFN-gamma alone, no compound. 200,000 compounds, 2.6% hits. AID 932. activation (% of control), % at 5.5 µM;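 active means activation above the screen-wide mean activation plus 3 SD, cut at about 130% in these data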;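 further: raw ratio to IFN-gamma control signal so 100% means no change and 0% no light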
* = called active by the depositor; · = not tested or not shown. An excerpt weighted towards active compounds, which were near 5.1% of everything screened.

SMILES | STAT3 inh | NF-kB neuron act | APP 5'UTR act | STAT1 blocker | STAT3 act | STAT1 activator
Clc1ccc(/C=N/NC2=Nc3cccc4cccc2c34)cc1 | -18.7 | 1.43 | 70.0 | -39.2 | 119.3 | 135.4*
Cc1cccc(NC(=O)c2c(C)nn(-c3ccccc3)c2Cl)c1 | 5.6 | 1.89 | 39.8 | -19.7 | 98.1 | 116.1
Cc1nn(C(=O)c2ccc3c(c2)OCO3)c(N)c1-c1ccccc1 | 5.8 | 1.64 | 11.7 | -27.0 | 99.5 | 124.2
COc1ccc2oc(-c3ccc(C)c(NC(=O)c4ccc(N5CCOCC5)c([N+](=O)[O-])c4)c3)nc2c1 | 6.5 | 1.47 | 102.4 | -18.1 | 104.2 | 116.3
COC(=O)c1ccc(COc2ccc(/C=N/N3CCN(C)CC3)cc2)cc1 | -17.2 | 1.68 | 54.9 | -38.3 | 113.5 | 135.9*
COc1ccc(-c2cc(O)cc(O)c2)cc1 | -2.8 | 3.84* | 102.9 | -1.8 | 103.2 | 101.6
CC(C)C(C)(C#N)NC(=O)CSc1nc2scc(-c3ccc(F)cc3)c2c(=O)n1Cc1ccccc1 (stereo not given) | 0.5 | 0.68 | -3.2 | 10.3 | 96.1 | 90.7
COc1cc(NC(=O)c2cc3ccccc3o2)c(OC)cc1Cl | -57.4 | 1.13 | -15.4 | 0.9 | 153.8* | 99.2
Cc1ccccc1C(=O)Nc1ccc(Cl)cn1 | 14.0 | 2.51 | 67.7 | -31.9 | 95.4 | 129.0*
COc1ccc(C2(C(=O)NC3CCCCC3)CCOCC2)cc1OC | -5.5 | 1.43 | 23.2 | 5.8 | 102.0 | 94.7
Cc1ccc(/C([O-])=C(/C(=S)Nc2ccc(SC(F)F)cc2)[n+]2ccccc2)cc1[N+](=O)[O-] | -3.7 | 1.24 | -4.1 | 8.2 | 105.1 | 91.7
COC(=O)/C=c1/sc2n(c1=O)CCN=2 | 3.8 | 1.04 | -3.9 | -3.1 | 99.0 | 102.9
Cn1c(NC(=O)/C=C/c2ccccc2)cc(=O)n(C)c1=O | -9.5 | 1.94 | 47.0 | -42.9 | 107.7 | 139.0*
CCOC(=O)N1CCC(N(CCN(C)C)C(=S)Nc2ccc(Oc3ccccc3)cc2)CC1 | -3.5 | 0.83 | -10.3 | 5.8 | 107.5 | 96.1
CN(C)c1ccc(/C=C/c2ccncc2)cc1 | 14.5 | 2.48 | 30.2 | -29.0 | 90.5 | 126.7
O=C(CN1CCCC1)Nc1ccc(Oc2ccc(NC(=O)CN3CCCC3)cc2)cc1 | 5.7 | 0.95 | 2.4 | 7.6 | 98.7 | 93.1
CC(=O)c1cccc(NC(=S)NC(=O)c2cccc(Cl)c2)c1 | -5.0 | 2.06 | 59.6 | -44.4 | 103.2 | 139.5*
Cc1c(C#N)c(O)n(C)c(=O)c1N=Nc1ccc(S(N)(=O)=O)cc1 | 1.0 | 1.09 | -1.3 | -46.0 | 110.6 | 141.2*
COc1cccc2cc(NC(=O)C3CCCCC3)c(=O)oc12 | -2.1 | 2.59 | 12.7 | -34.4 | 106.4 | 131.3*
CC(=O)Nc1nc(C2CC2)cc(-c2ccccc2)c1C#N | -19.1 | 0.87 | -18.8 | 9.2 | 119.0 | 90.4
Cc1ccc(S(=O)(=O)N2CCCCC2)cc1NC(=O)COC(=O)c1ccc(O)cc1 | 2.7 | 0.9 | 7.3 | 1.8 | 102.7 | 97.9
Cc1ccc(NC(=O)c2noc3c2CCC3)cc1C | 13.7 | 8.26* | 181.9* | -11.2 | 95.1 | 108.3
Cn1cc([N+](=O)[O-])c(C(=O)Nc2ccc(C3CCCCC3)cc2)n1 | 23.8 | 3.74* | 26.6 | -18.8 | 84.0 | 116.1
COc1ccc(-n2cnc3ccccc32)cc1 | -14.9 | 1.13 | 21.5 | -8.5 | 118.2 | 107.8
c1ccc(OCc2nc3ccccc3s2)cc1 | -5.7 | 4.26* | 126.4 | -44.8 | 109.0 | 141.2*
SMILES | STAT3 inh | NF-kB neuron act | APP 5'UTR act | STAT1 blocker | STAT3 act | STAT1 activator
Cc1ccc(N=Cc2nc(-c3ccco3)oc2O)cc1 | 4.7 | 3.53* | 74.8 | -44.3 | 98.2 | 140.7*
O=C1NC2(C=Cc3c(ccc4ccccc34)O2)Oc2ccccc21 (stereo not given) | -16.7 | 1.46 | 3.2 | -45.6 | 114.3 | 140.7*
O=C(c1ccc2c(c1)OCO2)N1CCN(c2ccc(Cl)cc2)CC1 | 14.3 | 0.95 | -9.6 | 13.2 | 90.9 | 88.0
O=C1c2ccccc2C(=O)N1CCCN1CCN(CCCN2C(=O)c3ccccc3C2=O)CC1 | -2.3 | · | 0.5 | 0.8 | 102.7 | 99.2
O=C(Nc1ccc(F)cc1)NC1CCN(Cc2ccccc2)CC1 | 2.6 | 0.9 | -7.5 | 5.3 | 97.7 | 95.1
O=C(O)c1ccc2oc(SCC(=O)N3CCCCC3)nc2c1 | -20.0 | 1.84 | 51.2 | -39.7 | 120.1 | 136.7*

High-throughput results: PubChem, several laboratories
